Assay results published in publication PMC10883374 (Science Advances, 2022).
Numbering of substitutions follows the chain as printed. Entries after “also recorded” stand apart in the source; their conditions may differ.

Legend:
hSAMTOR = details: read-out: dissociation constant (Kd); cited from earlier work
F135A mutant dSAMTOR = F135A mutant dSAMTOR (Drosophila melanogaster, UniProt Q9W138, F135A); experiment: ITC ligand binding, F135A dSAMTOR
Method in brief: (§1)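 Tag-free dSAMTOR, expressed as His6-SUMO fusion in E. coli BL21(DE3), purified by Ni-NTA and gel filtration into 10 mM Hepes pH 7.5, 150 mM NaCl, 1 mM DTT. At 25°C, 1 mM SAM or SAH was titrated into 0.2 mM protein over 20 injections, with a background titration into buffer. Single-site fit gave Kd, ΔH and n; ΔG and ΔS were calculated. Runs: three for measurable binding, two for undetectable binding.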

[1] = molecular target: T1, D190A hSAMTOR interaction with GATOR1-KICSTOR (Homo sapiens, UniProt Q1RMZ1, D190A); experiment: Co-IP of Flag-hSAMTOR-D190A with HA-Nprl3 and Myc-Kaptin with or without SAM; type: biochemical; details: HEK 293T cell lysates, 0.5 mM SAM
T1 sequence (Q1RMZ1 1-405 D190A): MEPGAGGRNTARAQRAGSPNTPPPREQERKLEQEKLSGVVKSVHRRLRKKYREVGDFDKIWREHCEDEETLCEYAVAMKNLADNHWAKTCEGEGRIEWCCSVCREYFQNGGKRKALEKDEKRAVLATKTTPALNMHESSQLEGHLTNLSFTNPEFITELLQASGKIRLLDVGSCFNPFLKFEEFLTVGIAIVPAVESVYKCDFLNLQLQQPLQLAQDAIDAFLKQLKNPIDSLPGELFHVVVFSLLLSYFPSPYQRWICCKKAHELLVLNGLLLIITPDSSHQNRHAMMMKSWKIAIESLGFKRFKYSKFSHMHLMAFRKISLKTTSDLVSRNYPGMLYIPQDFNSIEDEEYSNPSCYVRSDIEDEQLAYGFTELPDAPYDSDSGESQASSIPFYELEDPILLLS

V66W/E67P mutant dSAMTOR = V66W/E67P mutant dSAMTOR (Drosophila melanogaster, UniProt Q9W138, E67P/V66W); experiment: ITC ligand binding, V66W/E67P dSAMTOR
V66W/E67P mutant dSAMTOR, sequence (Q9W138 whole entry V66W/E67P): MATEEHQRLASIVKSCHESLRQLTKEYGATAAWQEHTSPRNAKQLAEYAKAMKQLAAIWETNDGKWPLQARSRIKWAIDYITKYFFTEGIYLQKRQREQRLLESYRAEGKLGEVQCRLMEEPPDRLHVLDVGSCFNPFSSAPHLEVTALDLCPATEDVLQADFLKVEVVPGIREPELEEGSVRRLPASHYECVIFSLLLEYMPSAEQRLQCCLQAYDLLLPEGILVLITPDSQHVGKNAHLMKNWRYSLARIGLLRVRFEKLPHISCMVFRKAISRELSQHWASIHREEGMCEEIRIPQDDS
Method in brief: as §1

[2] = molecular target: T2, hSAMTOR MTase domain (residues 91 to 405) interaction with GATOR1-KICSTOR (Homo sapiens, UniProt Q1RMZ1); experiment: Co-IP of hSAMTOR C-terminal MTase domain; type: biochemical; details: hSAMTOR CTD alone, HEK 293T cell lysates, 0.5 mM SAM
T2 sequence (Q1RMZ1 91-405): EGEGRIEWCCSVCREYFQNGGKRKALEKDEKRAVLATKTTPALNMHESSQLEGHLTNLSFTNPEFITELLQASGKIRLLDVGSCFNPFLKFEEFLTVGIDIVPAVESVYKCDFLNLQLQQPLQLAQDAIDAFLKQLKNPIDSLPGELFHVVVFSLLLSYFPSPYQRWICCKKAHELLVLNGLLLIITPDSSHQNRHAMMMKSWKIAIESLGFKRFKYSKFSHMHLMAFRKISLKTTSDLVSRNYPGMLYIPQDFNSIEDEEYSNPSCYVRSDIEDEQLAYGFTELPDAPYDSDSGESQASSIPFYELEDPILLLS
T2 sequence (Q12980 1-569 partner): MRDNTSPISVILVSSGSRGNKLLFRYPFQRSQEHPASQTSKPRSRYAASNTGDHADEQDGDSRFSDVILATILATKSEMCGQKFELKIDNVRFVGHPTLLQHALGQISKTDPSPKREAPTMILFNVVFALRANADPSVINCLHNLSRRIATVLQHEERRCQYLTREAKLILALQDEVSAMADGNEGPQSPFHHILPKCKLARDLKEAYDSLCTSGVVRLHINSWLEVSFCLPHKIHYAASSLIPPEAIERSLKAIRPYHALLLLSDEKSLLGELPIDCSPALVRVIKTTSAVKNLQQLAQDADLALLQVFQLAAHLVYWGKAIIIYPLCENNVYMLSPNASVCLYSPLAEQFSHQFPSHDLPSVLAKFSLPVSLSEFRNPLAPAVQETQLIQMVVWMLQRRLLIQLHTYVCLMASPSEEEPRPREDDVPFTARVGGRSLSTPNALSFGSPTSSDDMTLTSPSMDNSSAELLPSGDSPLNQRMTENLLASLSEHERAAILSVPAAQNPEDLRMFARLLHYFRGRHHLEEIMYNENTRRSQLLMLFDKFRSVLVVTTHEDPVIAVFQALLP
T2 sequence (Q9Y664 1-436 partner): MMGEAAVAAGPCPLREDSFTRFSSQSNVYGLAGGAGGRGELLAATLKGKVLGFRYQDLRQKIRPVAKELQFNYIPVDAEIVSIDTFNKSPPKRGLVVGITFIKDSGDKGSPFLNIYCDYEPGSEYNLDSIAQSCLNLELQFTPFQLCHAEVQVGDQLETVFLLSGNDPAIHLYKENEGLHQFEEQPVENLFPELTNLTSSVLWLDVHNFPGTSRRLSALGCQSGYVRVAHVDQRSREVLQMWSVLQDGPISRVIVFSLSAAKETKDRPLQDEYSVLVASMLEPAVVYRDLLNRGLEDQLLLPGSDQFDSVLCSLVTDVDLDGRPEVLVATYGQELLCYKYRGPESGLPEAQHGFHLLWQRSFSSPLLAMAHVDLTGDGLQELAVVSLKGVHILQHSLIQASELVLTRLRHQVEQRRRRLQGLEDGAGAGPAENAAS

[3] = molecular target: T3, hSAMTOR (WT) interaction with GATOR1-KICSTOR (Homo sapiens, UniProt Q1RMZ1); type: biochemical; details: WT full-length hSAMTOR, HEK 293T cell lysates, 0.5 mM SAM
T3 sequence (Q1RMZ1 1-405): T1 sequence (Q1RMZ1 1-405 D190A) with A190D

F135A mutant dSAMTOR, sequence (Q9W138 whole entry F135A, the tested form may be a part): as the sequence (Q9W138 whole entry V66W/E67P) above, with W66V, P67E, F135A counted along it

## C[S+](CC[C@H](N)C(=O)[O-])C[C@H]1O[C@@H](n2cnc3c(N)ncnc32)[C@H](O)[C@@H]1O (some centres unmarked) [SAM, S-adenosylmethionine]
hSAMTOR
  Kd: 7 µM
F135A mutant dSAMTOR
  Kd: 6.46 ± 0.4 µM
F135A mutant dSAMTOR; F135A vs WT dSAMTOR, ITC
  increase of binding affinity compared to the WT dSAMTOR: < 2 fold
F135A mutant dSAMTOR; ITC, 25°C, F135A dSAMTOR
  n value: 0.79 ± 0.01
  ΔH: -5.24 ± 0.11 kcal/mol
[1]
  effect of SAM on interaction of hSAMTOR with GATOR1-KICSTOR (co-IP): comparable interactions with GATOR1 and KICSTOR in both the absence and presence of SAM
V66W/E67P mutant dSAMTOR
  Kd: 9.47 ± 0.81 µM
V66W/E67P mutant dSAMTOR; ITC, 25°C, V66W/E67P dSAMTOR
  n value: 0.88 ± 0.02
  ΔH: -3.01 ± 0.08 kcal/mol
[2]
  effect of SAM on interaction of the MTase domain with GATOR1-KICSTOR (co-IP): no apparent effect
[3]
  effect of SAM on interaction of hSAMTOR with GATOR1-KICSTOR (co-IP): essentially disrupts its interactions with GATOR1-KICSTOR; also recorded: substantially weakens the interaction
